Experimental data collected from several papers.
Lines come from different studies, so protocols differ.
Target: D(2) dopamine receptor (DRD2, Homo sapiens, UniProt P14416)

O=C(CCCN1CCC(O)(c2ccc(Br)cc2)CC1)c1ccc(F)cc1
koff (binding): 0.00742 s⁻¹

Cc1cc(C)cc(NC(=O)CN2CCN(C(=O)c3ccco3)CC2)c1
inhibition (enzyme activity, inhibitor; 10 µM): 8.3%

CCOc1cc(N2C3COCC2CN(C(=O)[C@H]2C[C@H](O)CN2c2ccc(Cl)cc2)C3)ccc1Cl
inhibition (cell-free assay; 10 µM): 7.26%

O=C1C2CCCN2C(=O)N1CCCCN1CCN(c2cccc(Cl)c2)CC1 (stereo not shown)
inhibition (enzyme activity, inhibitor; 10 µM): 65.4%

COc1cccc(OC[C@@H]2CN(CCN3CCc4ccccc43)CCO2)c1
inhibition (ligand displacement, radioligand; 10 µM): 36.5%

CC(C)c1nc2cc(OCCCCN3CCN(c4cccc5c4OCCN5)CC3)ccc2s1
Emax (β-arrestin recruitment, agonist; HTLA): 36%

CS(=O)(=O)c1cc(C2(NC(=O)c3cncc4c3cnn4-c3ccc(F)cc3)CC2)ccn1
inhibition (cell-free assay; 10 µM): 6.62%

COc1ccc2c(c1)CN(CCCN1CCN(c3ccccc3OC)CC1)C2=O
inhibition (ligand displacement, radioligand; 10 µM): 82.1%

Nc1nonc1C(=O)NCCNCc1cccc(OCc2ccccc2F)c1
inhibition (enzyme activity, inhibitor; 10 µM): 6.52%

CC(=O)C1=C(C)N(c2cccc(C(F)(F)F)c2)C(=O)N[C@H]1c1ccc(C#N)nc1
inhibition (ligand displacement; 10 µM): -1.53%

O=C1c2ccccc2CCN1CCCCN1CCN(c2cccc(Cl)c2Cl)CC1
inhibition (ligand displacement, radioligand; 10 µM): 99.3%

O=C(NCCN1CCN(C(=O)c2ccccc2)CC1)C(=O)Nc1ccccc1
inhibition (enzyme activity, inhibitor; 10 µM): 6.4%

Cc1ccc(OC[C@@H]2CN(CCN3CCc4ccccc43)CCO2)cn1
inhibition (ligand displacement, radioligand; 10 µM): 18.8%

Cc1cc(Nc2nccc(C)n2)cc(-c2cnc([C@@]3(O)CC[C@H](C(=O)O)C(C)(C)C3)s2)c1
inhibition (ligand displacement; 10 µM): -3.52%

O=C(CN1CCO[C@H](COc2cccnc2)C1)N1CCc2ccccc21
inhibition (ligand displacement, radioligand; 10 µM): 9.9%

O=C(CN1CCN(c2ccc(F)cc2)CC1)Nc1cc(Cl)cc(Cl)c1
inhibition (enzyme activity, inhibitor; 10 µM): 13.6%

CNc1nc2cc(OCCCCN3CCN(c4cccc5ccc(C)nc45)CC3)ccc2s1
Emax (β-arrestin recruitment, agonist; HTLA): < 20%

CCC(=NO)C(C)=Cc1ccc(F)c(C)c1
inhibition (ligand displacement; 10 µM): -6.57%

CCOc1ccc(CNCC(O)c2ccccc2)cc1Br (stereo not shown)
inhibition (enzyme activity, inhibitor; 10 µM): 36.2%

O=C(NCc1ncc(C(F)(F)F)cc1Cl)c1ccc2c(c1)C1(CCS(=O)(=O)CC1)[C@@H](C1CC1)N2S(=O)(=O)c1ccc(F)cc1
inhibition (ligand displacement; 10 µM): -8.4%

O=C(CN1CCO[C@@H](COc2ccccn2)C1)N1CCc2ccccc21
inhibition (ligand displacement, radioligand; 10 µM): -15.6%

O=c1nc(-c2ccccn2)sc2ccccc12
inhibition (ligand displacement; 10 µM): 22.9%

FC(F)(F)c1cccc(-c2ccc(CNCCCN3CCOCC3)o2)c1
inhibition (enzyme activity, inhibitor; 10 µM): 48.3%

CC(=O)Nc1c(C(C)=O)c(=O)n(C)c2nc(-c3ccc(Cl)cc3Cl)c(-c3ccc(Cl)cc3)cc12
inhibition (cell-free assay; 10 µM): 5.73%

Clc1cncc(OC[C@H]2CN(CCN3CCc4ccccc43)CCO2)c1
inhibition (ligand displacement, radioligand; 10 µM): 37.8%
